# The list is not random: actives were taken first. Their share in the collection is about 0.65%.
# HePTP inhibitor: blocks human HePTP tyrosine phosphatase | actives 0.64% (n = 110,000) | inhibition, % at 20 µM | P35236 | recombinant HePTP phosphatase activity, OD absorbance; in the data active = inhibition above about 50%;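 also: plate controls were vehicle for no effect and reference inhibitor for full effect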
# Target sequence (P35236 whole entry, looked up): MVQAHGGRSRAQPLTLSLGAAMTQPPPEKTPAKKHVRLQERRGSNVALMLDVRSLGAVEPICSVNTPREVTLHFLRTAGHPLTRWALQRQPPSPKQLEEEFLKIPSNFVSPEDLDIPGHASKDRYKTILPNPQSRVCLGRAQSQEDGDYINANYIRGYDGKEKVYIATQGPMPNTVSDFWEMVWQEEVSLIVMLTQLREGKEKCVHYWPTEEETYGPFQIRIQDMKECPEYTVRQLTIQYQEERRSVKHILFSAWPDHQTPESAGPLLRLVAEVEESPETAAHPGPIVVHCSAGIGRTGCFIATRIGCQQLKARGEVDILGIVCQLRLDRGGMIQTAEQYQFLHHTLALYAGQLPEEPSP
# AP complement: orthogonal test for alternative complement pathway inhibitors; actives 0.08% (n = 62,000); AID 1235; Human serum alternative complement pathway, LPS-coated ELISA, C3 deposition; tested in compound mixtures; inhibition, % at 5 µM;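 active = inhibition above 30% in each of the two pooled mixtures holding the compound, so the lower value exceeds 30%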;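 also: 0% = serum in Mg-EGTA without compound and 100% = EDTA serum blank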
#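 Assay system: Human serum alternative complement pathway, C3 deposition on LPS-coated wells | Incubation: 1 h serum-compound exposure at 37 °C | Doses: 5 µM per compound in ten-compound mixtures | Read-out: Percent inhibition | Technique: ELISA with HRP anti-human C3 antibody, TMB substrate, absorbance 450 nm | Replication: Two pool placements per compound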
# TNAP act DEA: activates human TNAP at intermediate phosphate acceptor concentration; 64,000 tested, under 10 active; purified TNAP, CDP-star luminescence, 100 mM DEA, 30 min; stronger effect = higher value; scale: 0 levamisole-inhibited, 1 vehicle-only enzyme; activation factor at 20 µM; AID 813;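 active = activation factor of at least 2 at 20 µM, relative to controls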
# Starred values were filed as active, the others as inactive; . = no result shown; ! = not active in a repeat.
SMILES,HePTP inhibitor,AP complement,TNAP act DEA
COc1cc(Br)c(/C=C2\C(=O)N(c3cccc(C(=O)O)c3)N=C2C)cc1OC,77.2*,.,.
O=C1NN(c2ccccc2)C(=O)/C1=C/c1cccn1-c1ccc([N+](=O)[O-])cc1,102.8*,.,.
COC(C(=O)N/N=C/c1cc([N+](=O)[O-])ccc1Cl)c1ccccc1 (centres undefined),-3.0,.,.
O=C(O)c1ccc(Oc2ccc3c(c2)C(=O)N(c2ccc([N+](=O)[O-])cc2)C3=O)cc1,3.2,.,.
COc1cc2cc(C(c3nnnn3C3CCCC3)N3CCCCCC3)c(=O)[nH]c2cc1OC (centres undefined),12.6,8.6,0.9
O=C(CCNc1n[nH]c(=O)[nH]c1=O)N/N=C/CCc1ccccc1,-17.2,.,.
N#C/C(=C/c1ccc(Cl)cc1)C(=O)Nc1cccc(Br)c1,-11.0,.,.
CC1=CC(C)(C)N(CN2C(=O)c3ccccc3C2=O)c2ccccc21,-6.0,.,.
CCOC(=O)c1c(NC(=O)C(Cc2ccccc2)N2C(=O)c3ccccc3C2=O)sc2c1CCCC2 (centres undefined),9.4,.,.
O=C1c2ccccc2C(=O)N1CC(O)COC1CCCCC1 (centres undefined),-2.8,.,.
O=C1N=c2ccc(Br)cc2=C1c1sc(NS(=O)(=O)Cc2ccccc2)nc1O,29.4,.,.
COC(=O)c1ccccc1NC(=O)CN(c1ccc(OC)cc1)S(=O)(=O)c1ccc(C)cc1,50.4*,.,.
O=C1C(Cl)=C(NCCc2ccccc2)C(=O)N1c1ccccc1,-12.6,.,.
CCOc1ccccc1N1CCN(C(=O)c2ccccc2)CC1,2.0,12.8,0.9
COc1cccc(/C=C2\C(=O)N(c3cccc(C(=O)O)c3)N=C2C)c1,65.7*,.,.
Cc1cccc(N2C(=O)NC(=O)/C(=C/c3ccc(Br)o3)C2=O)c1,75.4*,.,.
C=CCc1ccccc1OCCOc1ccc(/C=C2/SC(=S)N(C)C2=O)cc1OC,12.7,.,.
Cc1ccc(-c2csc(NC(=O)c3ccc(Cl)c(Cl)c3)n2)cc1,4.7,.,.
COCCCNC(=O)CN(c1ccc(F)cc1)S(=O)(=O)c1ccccc1,4.3,.,.
O=C1N=c2ccccc2=C1c1[nH]c(=S)[nH]c1O,-18.9,.,.
CN(C1=NC(=O)/C(=C\C(Cl)=C\c2ccc([N+](=O)[O-])cc2)S1)c1ccc(O)cc1,7.5,.,.
COc1ccc(C(=O)CSC2=C(C#N)C3(CCCCC3)C(C#N)=C(N)N2)cc1,-3.1,.,0.8
Cc1cc(C(F)(F)F)c(C#N)c(SCC#N)n1,-0.1,.,.
CC(=O)c1ccc(NC2=NC(C)(C)Cc3ccccc32)cc1,3.0,.,.
CCC1=NN(C(=O)c2ccc(OC)cc2)C(O)(c2ccncc2)C1 (centres undefined),103.9*,.,.
SMILES,HePTP inhibitor,AP complement,TNAP act DEA
COc1ccc(OC)c(/C=C2\C(=O)N(c3ccc(S(N)(=O)=O)cc3)N=C2C)c1,67.7*,.,.
CN(C)c1ccc(-c2c3cc(O)c(=O)cc-3oc3cc(O)c(O)cc23)cc1,103.1*,.,.
O=C1N=c2ccccc2=C1c1sc(=S)[nH]c1O,70.2*,.,.
COc1c(Cl)cc(C(=O)Nc2cccc(-c3nc4ccc(C)cc4o3)c2)cc1Cl,-11.8,.,.
Cc1onc(-c2ccccc2)c1C(=O)N1CCN(c2ccc([N+](=O)[O-])cc2)CC1,10.8,.,.
O=C(Oc1ccc(/C=N/NS(=O)(=O)c2ccc(Cl)cc2)cc1)c1ccco1,-2.8,.,.
O=C1N=c2ccccc2=C1c1cc(-c2ccccc2)oc1O,56.3*,.,.
O=C1NC(=S)N(c2cccc(Br)c2)C(=O)/C1=C/c1ccc(-c2cccc([N+](=O)[O-])c2)o1,25.2,.,.
O=C(NCCCn1ccnc1)C(O)(c1ccccc1)c1ccccc1,55.8*,.,.
Cc1cc(C)cc(N2C(=O)NC(=O)/C(=C\c3ccc([N+](=O)[O-])o3)C2=O)c1,83.5*,.,.
COc1ccc(C(=O)Nc2nc(C)c(C(C)=O)s2)cc1,-1.4,.,.
O=C(Nc1ccccc1C(=O)Nc1ccccc1Cl)c1ccco1,4.5,.,.
O=C(COc1c(Br)cc(Br)cc1Br)N/N=C/c1ccc(O)c([N+](=O)[O-])c1,8.5,.,.
CCOc1ccc(S(=O)(=O)N2CCN(c3ccccc3OC)CC2)cc1,-14.0,.,.
O=C1CC(N=Cc2cccc(O)c2)=NN1c1ccccc1,-16.3,.,.
COc1cc(Br)c(/C=C2\C(=O)N(c3ccc(S(N)(=O)=O)cc3)N=C2C)cc1OC,-2.4,.,.
Cc1nn(-c2ccccc2C(=O)O)c(C)c1Oc1ccccc1O,-2.4,.,.
Cn1cc(/C=C/c2nc3ccccc3c(=O)n2Cc2ccccc2)c2ccccc21,103.6*,.,.
CCc1ccccc1NC(=O)c1c(NC(=O)c2ccccc2)sc2c1CCC2,-1.2,.,.
Cc1ccc(OCCOCCOc2ccc(Br)cc2/C=c2\sc3nc4ccccc4n3c2=O)cc1,-12.7,.,.
CCOc1ccccc1N1CCN(C(=O)c2cccc(F)c2)CC1,102.7*,.,.
O=C(Cn1c(CN2CCCCC2)nc2ccccc2c1=O)Nc1ccccc1,3.9,35.6*,0.9
CCOC(=O)c1ccc2[nH]c3c(c2c1)CCCC3=O,-17.8,.,.
COc1cc(C=C2C(=O)NC(=S)NC2=O)ccc1OCc1ccc(C(=O)O)cc1,-15.6,.,.
Cc1ccc(-c2cc(=O)c3cc(Cl)ccc3o2)cc1,0.7,.,.
SMILES,HePTP inhibitor,AP complement,TNAP act DEA
N#Cc1c(-c2ccc(Br)cc2)cc(-c2ccco2)c(C#N)c1N,100.7*,.,.
Cc1ccc(OCC(=O)Nc2ccc(C)cc2[N+](=O)[O-])c(Br)c1,1.4,.,.
Cc1ccc(N=Cc2c(C(F)(F)F)[nH]n(-c3ccccc3)c2=O)cc1,63.7*,.,.
CCCOc1ccc(-c2cc(C(=O)NCC3CCCO3)c3ccccc3n2)cc1 (centres undefined),-3.6,.,.
O=C1N=c2ccc(Br)cc2=C1c1sc(Nc2ccc(O)cc2)nc1O,93.0*,.,.
CC(C)(C)C1CCc2c(sc(NC(=O)C3CCCCC3C(=O)O)c2C(N)=O)C1 (centres undefined),6.2,.,.
CCCOc1ccc(-c2cc(C(=O)NCCCN3CCOCC3)c3ccccc3n2)cc1,103.0*,.,.
CCC1=NN2C(=N)/C(=C/c3ccc(OC(=O)c4ccc(F)cc4)c(OC)c3)C(=O)N=C2S1,8.4,.,.
CCN(CC)c1ccc(/C=C2/C(=O)NN(c3ccc(I)cc3)C2=O)c(O)c1,14.5,.,.
CCOc1ccc(/C=C2\C(=O)NC(=O)N(c3ccc(CC)cc3)C2=O)cc1OC,7.5,.,.
Clc1ccc2c(Sc3cccc4cccnc34)ccnc2c1,-9.5,.,.
Cc1ccc(N2C(=O)NC(=O)/C(=C\c3ccc(-c4cccc([N+](=O)[O-])c4)o3)C2=O)cc1,1.3,.,.
CC1CCOP(=O)(C(Nc2ccc(C(C)C)cc2)c2ccc(Br)cc2)O1 (centres undefined),-12.4,.,.
O=C1C(Cl)=C/C(=N\S(=O)(=O)c2ccc(Cl)cc2)C(Cl)=C1Cl,4.6,.,.
COC(=O)c1ccc(C(=O)OC)c(NC(=O)CCC(=O)O)c1,102.1*!,10.2,1
COc1ccccc1N1CCN(/N=C\c2c(C)nn(-c3ccccc3)c2C)CC1,1.2,.,.
Cc1cc(C)c2nc3s/c(=C\c4cc(Br)ccc4O)c(=O)n3c2c1,7.1,.,.
CNc1ccc2c(O)cc(S(=O)(=O)O)cc2c1,54.4*,.,.
Cc1ccc(C(=O)NC(NC(=S)Nc2cc(C)ccc2C)C(Cl)(Cl)Cl)cc1 (centres undefined),75.2*,.,.
CCOC(=O)C1=C(O)/C(=C/c2cccnc2)SC1=Nc1ccc(Cl)cc1,2.5,.,.
COc1cc(/C=C2\C(=O)N(c3cccc(C(=O)O)c3)N=C2C)cc(I)c1O,6.5,.,.

# High-throughput results as filed in PubChem BioAssay.
